Laboratory results: publication PMC5532717 (ACS Central Science, 2017)

What was measured:
Assay type in all cases: biochemical
GBA2 [1] = biological target: T1, GBA2 (Homo sapiens, UniProt Q9HCG7); test: Competitive ABPP against β-glucosidase probe 14, GBA2+ HEK293T lysate; details: 5 from 30 to 0 μM, 1 h at 37 °C, pH 5.8
T1 sequence (Q9HCG7 1-927): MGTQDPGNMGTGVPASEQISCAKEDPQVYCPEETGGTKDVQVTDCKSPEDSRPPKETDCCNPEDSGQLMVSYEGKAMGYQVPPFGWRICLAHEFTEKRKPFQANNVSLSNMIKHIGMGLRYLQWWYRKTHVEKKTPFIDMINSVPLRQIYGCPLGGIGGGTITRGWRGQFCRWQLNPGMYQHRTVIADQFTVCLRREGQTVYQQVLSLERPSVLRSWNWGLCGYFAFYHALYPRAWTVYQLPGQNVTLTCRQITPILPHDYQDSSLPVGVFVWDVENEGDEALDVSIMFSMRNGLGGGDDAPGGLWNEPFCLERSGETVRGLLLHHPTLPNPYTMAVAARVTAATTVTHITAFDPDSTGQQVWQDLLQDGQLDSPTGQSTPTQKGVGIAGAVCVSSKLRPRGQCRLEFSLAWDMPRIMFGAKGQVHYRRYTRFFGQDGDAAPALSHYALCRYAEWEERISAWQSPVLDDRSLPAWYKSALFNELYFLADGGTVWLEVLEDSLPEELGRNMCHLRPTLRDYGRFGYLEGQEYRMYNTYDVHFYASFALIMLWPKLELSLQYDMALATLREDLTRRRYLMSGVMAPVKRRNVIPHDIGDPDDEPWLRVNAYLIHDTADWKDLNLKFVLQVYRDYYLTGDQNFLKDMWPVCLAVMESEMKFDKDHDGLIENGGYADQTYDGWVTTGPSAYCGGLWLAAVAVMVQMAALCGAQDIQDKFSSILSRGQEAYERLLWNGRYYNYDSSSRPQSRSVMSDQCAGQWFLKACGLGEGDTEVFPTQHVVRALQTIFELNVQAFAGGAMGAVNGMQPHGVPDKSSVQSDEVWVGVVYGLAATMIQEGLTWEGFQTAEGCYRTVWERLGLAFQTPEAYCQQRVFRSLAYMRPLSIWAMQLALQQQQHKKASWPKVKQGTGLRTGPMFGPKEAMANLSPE

GBA3 = biological target: T2, GBA3 (Homo sapiens, UniProt Q9H227); test: Competitive ABPP against β-glucosidase probe 14, GBA3+ HEK293T lysate; details: 5 from 30 to 0 μM, 1 h at 37 °C, pH 6.0
T2 sequence (Q9H227 1-469): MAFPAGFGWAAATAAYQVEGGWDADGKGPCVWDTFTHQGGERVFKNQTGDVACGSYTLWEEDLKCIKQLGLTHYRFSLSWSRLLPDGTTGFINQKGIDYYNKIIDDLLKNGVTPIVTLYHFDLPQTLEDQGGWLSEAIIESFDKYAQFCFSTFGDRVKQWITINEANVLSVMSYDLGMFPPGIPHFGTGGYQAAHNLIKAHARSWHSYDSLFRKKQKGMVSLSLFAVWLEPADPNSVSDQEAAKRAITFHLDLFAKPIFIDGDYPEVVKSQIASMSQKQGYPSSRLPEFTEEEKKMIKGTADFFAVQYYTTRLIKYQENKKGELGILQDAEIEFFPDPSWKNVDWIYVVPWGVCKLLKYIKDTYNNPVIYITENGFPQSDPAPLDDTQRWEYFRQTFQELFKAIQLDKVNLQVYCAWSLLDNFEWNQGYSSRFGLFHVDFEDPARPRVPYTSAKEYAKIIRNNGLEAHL

[2] = biological target: T3, lactase-phlorizin hydrolase (LPH) (Mus musculus, UniProt F8VPT3); test: Competitive ABPP against probe 13 in mouse gastrointestinal lysate; details: mouse intestine lysate, 1 h at 37 °C
T3 sequence (F8VPT3 869-1931 limits assumed): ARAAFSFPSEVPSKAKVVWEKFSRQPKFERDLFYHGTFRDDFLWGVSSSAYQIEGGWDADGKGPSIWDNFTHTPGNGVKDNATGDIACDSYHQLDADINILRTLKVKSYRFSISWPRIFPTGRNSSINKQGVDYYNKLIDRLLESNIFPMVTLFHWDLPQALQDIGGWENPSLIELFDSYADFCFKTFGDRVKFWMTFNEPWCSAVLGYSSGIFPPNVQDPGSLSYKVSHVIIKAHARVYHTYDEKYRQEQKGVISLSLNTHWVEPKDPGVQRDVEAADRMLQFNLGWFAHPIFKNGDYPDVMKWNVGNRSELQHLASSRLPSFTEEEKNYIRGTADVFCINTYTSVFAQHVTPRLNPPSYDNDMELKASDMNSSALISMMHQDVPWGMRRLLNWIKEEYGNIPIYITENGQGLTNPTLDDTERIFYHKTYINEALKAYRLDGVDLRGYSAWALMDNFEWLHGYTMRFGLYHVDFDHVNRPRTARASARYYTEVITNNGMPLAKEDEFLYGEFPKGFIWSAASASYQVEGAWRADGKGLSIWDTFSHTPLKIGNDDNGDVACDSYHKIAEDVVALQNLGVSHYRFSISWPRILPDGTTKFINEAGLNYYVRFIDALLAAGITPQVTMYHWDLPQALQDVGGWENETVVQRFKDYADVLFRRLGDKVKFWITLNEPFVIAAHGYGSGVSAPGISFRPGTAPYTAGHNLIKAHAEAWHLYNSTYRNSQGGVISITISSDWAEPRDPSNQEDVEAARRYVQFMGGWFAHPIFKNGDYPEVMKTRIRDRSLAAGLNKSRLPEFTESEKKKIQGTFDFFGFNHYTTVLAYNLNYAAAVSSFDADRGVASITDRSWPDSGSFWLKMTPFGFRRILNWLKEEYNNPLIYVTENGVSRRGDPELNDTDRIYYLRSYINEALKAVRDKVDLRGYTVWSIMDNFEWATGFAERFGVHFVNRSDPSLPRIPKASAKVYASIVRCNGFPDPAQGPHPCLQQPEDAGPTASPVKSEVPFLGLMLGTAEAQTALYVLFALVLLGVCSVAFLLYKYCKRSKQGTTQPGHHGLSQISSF
How it was run: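 Mixed mouse duodenum, jejunum and ileum homogenates were made in 25 mM potassium phosphate pH 6.5 with protease inhibitors (40 μg protein). Held 5 min on ice in McIlvaine buffer pH 4 or 7. Incubated 1 h at 37 °C with test compound (final 150 to 0.005 μM, plus 0), then probe 13 for 30 min at 37 °C. Boiled in Laemmli buffer, 10% SDS–PAGE, Cy5 fluorescence scan.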

GBA2 [3] = biological target: T1, GBA2; test: In vitro apparent IC50, GBA2 overexpressing HEK293T lysate, 4-MU-β-Glc
How it was run: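 The enzyme source was GBA2-overexpressing HEK293T lysate or recombinant human GAA. It was preincubated 30 min at 37 °C with a range of test compound concentrations, then transferred into 4-MU glucoside substrate mixture to measure residual activity. Quenched with 1 M NaOH–glycine pH 10.3; 4-MU fluorescence at λex 366/λem 445 nm. Apparent IC50 is the mean of three technical replicates.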

inhibition of probe 14 labeling of GBA2 (GBA2 [1]): no inhibition | inhibition of probe 14 labeling of GBA3 (GBA3): no inhibition | competition of off-target probe 13 labeling of LPH [2]: not outcompeted | IC50 (GBA2 [3]): > 100 µM
SMILES: O=S1(=O)O[C@@H]2[C@H](O)[C@@H](O)[C@H](O)[C@@H](CO)[C@@H]2O1 [Compound 5, 1,6-epi-cyclophellitol cyclosulfate]
